This is an account of results in ChEMBL document CHEMBL1157843, “Synthesis and anticonvulsant activity of a new 6-alkoxy-[1,2,4]triazolo[4,3-b]pyridazine” (Eur J Med Chem, 2010).

Calls of active or inactive are those of the source. The calls are words filed in the database; no cut-off is given here. Bounds are passed on as bounds.

In data set [1] the test system is Mus musculus. Put plainly: Anticonvulsant in mouse assessed as protection against maximum electric stimulus-induced seizures at 30 mg/kg, ip after 4 hrs. It is filed as functional, organism-based. Further details: dose 30 mg/kg. The procedure, abridged: (§1)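 Phase-I qualitative MES screen following NIH ADD protocol. KunMing mice (18–25 g), three per dose, test agent in polyethylene glycol-400 i.p. at 30, 100 or 300 mg/kg. Protection assessed 0.5 h and 4 h after dosing; scored as animals protected/animals tested.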

Data set [2] concerns Mus musculus. Description: Neurotoxicity against mouse at 100 mg/kg, ip after 0.5 hrs by rotarod ataxia test. The format is toxicity, organism-based. Further details: dose 100 mg/kg, route intraperitoneal. Conditions: in vivo. An outline of the steps:
(§2)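 Phase-I rotarod ataxia screen per NIH ADD protocol. KunMing mice (18–25 g), three per dose, test agent in polyethylene glycol-400 i.p. at 30, 100 or 300 mg/kg. Neurological deficit read 30 min and 4 h after dosing; scored as animals showing toxicity/animals tested.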
(In general: The rotarod test checks motor coordination on a turning rod.)

The subject of data set [3] is Mus musculus. Description: Neurotoxicity against mouse at 100 mg/kg, ip after 4 hrs by rotarod ataxia test. It is filed as toxicity, organism-based. Also on record: dose 100 mg/kg, route intraperitoneal. Conditions: in vivo. The procedure, abridged:
as §2

Data set [4] has as its system Mus musculus. Description: Anticonvulsant in ip dosed mouse assessed as protection against maximum electric stimulus-induced seizures. It is filed as functional. An outline of the steps:
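Phase-II quantitation in KunMing mice (18–25 g), vehicle polyethylene glycol-400. Groups of 10 received a range of i.p. doses until at least three points fell within 10–90% MES protection or minimal rotarod neurotoxicity. ED50, TD50 and 95% confidence intervals computed from regression by an NINDS program. PI = TD50/ED50.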

Data set [5] deals with Mus musculus. Put plainly: Anticonvulsant in mouse assessed as protection against maximum electric stimulus-induced seizures at 100 mg/kg, ip after 4 hrs. The format is functional, organism-based. Also on record: dose 100 mg/kg. The procedure, abridged: as §1
In data set [6] the test system is Mus musculus. Put plainly: Neurotoxicity against mouse at 30 mg/kg, ip after 0.5 hrs by rotarod ataxia test. To be noted: in vivo. Also on record: dose 30 mg/kg, route intraperitoneal. The format is toxicity, organism-based. An outline of the steps: as §2
Data set [7] relates to Mus musculus. Put plainly: Neurotoxicity against mouse at 30 mg/kg, ip after 4 hrs by rotarod ataxia test. The format is toxicity, organism-based. Also on record: dose 30 mg/kg, route intraperitoneal. Conditions: in vivo. An outline of the steps: as §2
A short description of data set [8]: Neurotoxicity against ip dosed mouse by rotarod ataxia test. The format is toxicity, organism-based. Conditions: in vivo.
Data set [9] deals with Mus musculus. Put plainly: Protective index, ratio of TD50 for ip dosed mouse to ED50 for maximum electric stimulus-induced seizure in ip dosed mouse. It is filed as functional.
Data set [10] concerns Mus musculus. Put plainly: Anticonvulsant in mouse assessed as protection against maximum electric stimulus-induced seizures at 100 mg/kg, ip after 0.5 hrs. It is filed as functional, organism-based. Further details: dose 100 mg/kg. The procedure, abridged: as §1
The species named for data set [11] is Mus musculus. Put plainly: Sedative-hypnotic activity in mouse assessed as reduction in righting reflex. It is filed as organism-based. To be noted: in vivo. An outline of the steps:
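Phase-III work in KunMing mice: behaviour observed at intervals up to 24 h after i.p. TD50, 2TD50 and 4TD50 doses. […] Ratio taken as HD50 divided by i.p. MES ED50.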

The test system of data set [12] is Mus musculus. Description: Anticonvulsant activity in mouse assessed as inhibition of PTZ-induced clonic seizure at 50 mg/kg, ip administered 30 mins prior to PTZ challenge measured after 0.5 hrs. The format is functional. Conditions: route intraperitoneal. An outline of the steps: (§3)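 KunMing mice, 18–25 g, groups of 10; test agent in polyethylene glycol-400 given i.p. 30 min before convulsant. PTZ 85 mg/kg s.c., 3-MP 40 mg/kg s.c., isoniazid 250 mg/kg i.p.; doses chosen to induce seizures in at least 97% of animals. Individual cages, 30 min observation; clonic seizures, tonic seizures and lethality recorded.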

Data set [13] relates to Mus musculus. Description: Anticonvulsant activity in mouse assessed as inhibition of PTZ-induced tonic seizure at 50 mg/kg, ip administered 30 mins prior to PTZ challenge measured after 0.5 hrs. The format is functional. To be noted: route intraperitoneal. The procedure, abridged:
as §3

Data set [14] deals with Mus musculus. Description: Anticonvulsant activity in mouse assessed as reduction of PTZ-induced lethality at 50 mg/kg, ip administered 30 mins prior to PTZ challenge measured after 0.5 hrs. It is filed as functional. Conditions: route intraperitoneal. Further details: scale not given: the % may be the effect or the level left.
In data set [15] the test system is Mus musculus. Description: Anticonvulsant activity in mouse assessed as inhibition of isoniazid-induced clonic seizure at 50 mg/kg, ip administered 30 mins prior to isoniazid challenge measured after 0.5 hrs. The format is functional. Conditions: route intraperitoneal. An outline of the steps:
as §3

Data set [16] deals with Mus musculus. Description: Anticonvulsant activity in mouse assessed as inhibition of isoniazid-induced tonic seizure at 50 mg/kg, ip administered 30 mins prior to isoniazid challenge measured after 0.5 hrs. The format is functional. To be noted: route intraperitoneal. An outline of the steps:
as §3

Data set [17] concerns Mus musculus. Description: Anticonvulsant activity in mouse assessed as reduction of isoniazid-induced lethality at 50 mg/kg, ip administered 30 mins prior to isoniazid challenge measured after 0.5 hrs. It is filed as functional. Further details: scale not given: the % may be the effect or the level left. To be noted: route intraperitoneal.
Data set [18] has as its system Mus musculus. Put plainly: Anticonvulsant activity in mouse assessed as inhibition of 3-mercaptopropionic acid-induced clonic seizure at 50 mg/kg, ip administered 30 mins prior to 3-mercaptopropionic acid challenge measured after 0.5 hrs. The format is functional. Conditions: route intraperitoneal. The procedure, abridged:
as §3

Data set [19] concerns Mus musculus. Description: Anticonvulsant activity in mouse assessed as inhibition of 3-mercaptopropionic acid-induced tonic seizure at 50 mg/kg, ip administered 30 mins prior to 3-mercaptopropionic acid challenge measured after 0.5 hrs. It is filed as functional. To be noted: route intraperitoneal. An outline of the steps:
as §3

The subject of data set [20] is Mus musculus. Description: Anticonvulsant activity in mouse assessed as reduction of 3-mercaptopropionic acid-induced lethality at 50 mg/kg, ip administered 30 mins prior to 3-mercaptopropionic acid challenge measured after 0.5 hrs. It is filed as functional. Further details: scale not given: the % may be the effect or the level left. To be noted: route intraperitoneal.

In data set [21] the test system is Mus musculus. Description: Anticonvulsant activity in mouse assessed as inhibition of thiosemicarbazide-induced clonic seizure at 50 mg/kg, ip administered 30 mins prior to thiosemicarbazide challenge measured after 2.5 hrs. It is filed as functional. To be noted: route intraperitoneal. The procedure, abridged:
(§4)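 KunMing mice (18–25 g), groups of 10, pretreated i.p. with test agent in polyethylene glycol-400 30 min before thiosemicarbazide 50 mg/kg i.p. Animals kept in individual cages and watched for 2 h 30 min, noting clonic seizures, tonic seizures and lethality.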

Data set [22] concerns Mus musculus. Put plainly: Anticonvulsant activity in mouse assessed as inhibition of thiosemicarbazide-induced tonic seizure at 50 mg/kg, ip administered 30 mins prior to thiosemicarbazide challenge measured after 2.5 hrs. The format is functional. Conditions: route intraperitoneal. An outline of the steps: as §4
Data set [23] has as its system Mus musculus. Description: Anticonvulsant activity in mouse assessed as reduction of thiosemicarbazide-induced lethality at 50 mg/kg, ip administered 30 mins prior to thiosemicarbazide challenge measured after 2.5 hrs. It is filed as functional. Further details: scale not given: the % may be the effect or the level left. To be noted: route intraperitoneal.

The ED50 is the dose that gives a 50% effect, or the effect in half of the subjects. Broadly, the TD50 is the dose at which the toxic effect under study appears in half of the subjects. Broadly, the inhibition in vivo is how much of the control response was suppressed.

On to `CCCCCCCCOc1ccc2nncn2n1`, for which the result in data set [1] was inactive. Also, the Activity entry is listed as “Toxic” in data set [2] and “Non-toxic” in data set [3]. Besides, the ED50 in data set [4] is above 100 mg/kg.

As to `COc1ccc(Oc2ccc3nncn3n2)cc1`, in [5], the result was inactive. Moreover, the Activity entry in [2] and in [3] was “Non-toxic” throughout. Moreover, in data set [4], the ED50 is above 100 mg/kg.

For the compound `CCCCCOc1ccc2nncn2n1`, the result in data set [1] was inactive. The figures for the Activity entry in data set [6] and in [7] were “Toxic” and “Non-toxic”, respectively. Also, in data set [4], the ED50 came out at 39.4 mg/kg. For the same compound, the TD50 in data set [8] came to 70.4 mg/kg. For the same compound, the PI in [9] stood at 1.79.

With `O=c1ccc(Oc2ccccc2)n[nH]1`, the result in [5] was inactive. Besides, the Activity entry in data set [3] was “Non-toxic”. Further, in data set [4], the ED50 was 110 mg/kg. The compound also gave a TD50 in [8] of 274 mg/kg. In addition, the PI in data set [9] is 2.5.

On to `CCCCCCCCCOc1ccc2nncn2n1`, for which the outcome in [5] was inactive. Further, the Activity result is “Toxic” in data set [2] and “Non-toxic” in [3]. Further, the ED50 in data set [4] was above 100 mg/kg.

On to `Clc1cccc(Oc2ccc3nncn3n2)c1`, for which the Activity entry in [6] and in data set [7] was “Non-toxic” throughout. The ED50 in [4] was determined as 39.4 mg/kg. Besides, the TD50 in [8] stood at 228 mg/kg. Also, in [9], the PI stood at 5.8.

`CCCCCCCOc1ccc2nncn2n1`: the result in data set [1] was inactive. Also, the Activity entry is recorded as “Toxic” in data set [6] and “Non-toxic” in data set [7]. Moreover, the ED50 in [4] is 42.4 mg/kg. Moreover, the TD50 in data set [8] came out at 73 mg/kg. The PI in data set [9] stood at 1.7.

For `Cc1cccc(Oc2ccc3nncn3n2)c1`, the result in [5] was inactive. For the same compound, the Activity entry in [2] and in data set [3] was “Non-toxic” each time. In addition, the ED50 in [4] was above 100 mg/kg.

With `Brc1ccc(Oc2ccc3nncn3n2)cc1`, the result in data set [10] was Active. Moreover, the outcome in [5] was inactive. The Activity entry in [2] and in data set [3] was “Non-toxic” in each case. Also, the median effective dose (ED50) in [4] is 49.1 mg/kg. The compound also had a TD50 in [8] of 329 mg/kg. Besides, the PI in data set [9] worked out at 6.7.

`NC(=O)N1c2ccccc2C=Cc2ccccc21` [CARBAMAZEPINE]: in [4], the ED50 is 8.8 mg/kg. The HD50 in data set [11] came out at 172 mg/kg. Also, the inhibition in vivo at 50 mg/kg is 100% in data set [12]; 0% in data set [13]; 40% in data set [15]; 0% in data set [16]; 80% in [18]; 0% in data set [19]. Also, the inhibition in vivo at 50 mg/kg in [21] came to 90%; in [22] it was 0%. The Activity is recorded as 0% in data set [14], 0% in data set [17], 10% in [20] and 0% in [23].
